{"data": "Measured values pooled from the literature", "cell line": "K562", "observed": "cell growth or viability", "note": "Compare with care: the assays were run in different laboratories."}
{"SMILES": "COc1ccccc1S(=O)(=O)Nc1ccc2c(c1)CN(C)C(=O)N2", "technique": "ATP luminescence", "measurement": "GI50", "result": "> 20000 nM"}
{"SMILES": "COc1ccc(C(=O)/C=C/c2cccc3ccccc23)cc1S(N)(=O)=O", "technique": "SRB", "time": "48 h", "measurement": "GI50", "result": "1700 nM"}
{"SMILES": "COc1ccc2nccc(N3CCc4c(cc(Cn5ccnc5)cc4-c4cn(C)nc4C(F)(F)F)C3=O)c2c1", "technique": "ATP luminescence", "time": "5 days", "measurement": "GI50", "result": "13000 nM"}
{"SMILES": "COc1cccc(Oc2ccccc2NC(=O)CNC(=O)c2cccc3ccccc23)c1", "technique": "SRB", "time": "48 h", "measurement": "GI50", "result": "129 nM"}
{"SMILES": "COC(=O)CCC1=CC2C=CC=CC1C2C1CCCCC1=O (centres unmarked)", "technique": "flow cytometry", "measurement": "IC50", "result": "62 nM"}
{"SMILES": "CNC(=O)c1cc(OC)cc2c(N3CCc4c(cc(Cn5ccnc5)cc4-c4cn(C)nc4C(F)(F)F)C3=O)ccnc12", "technique": "ATP luminescence", "time": "5 days", "measurement": "GI50", "result": "9700 nM"}
{"SMILES": "CCCCCCCCC1=CC2C=CC=CC1C2C1CCCCC1=O (centres unmarked)", "technique": "flow cytometry", "measurement": "IC50", "result": "41 nM"}
{"SMILES": "COc1ccc(C(=O)/C=C/c2ccc3c(c2)OCCO3)cc1S(N)(=O)=O", "technique": "SRB", "concentration": "10 µM", "measurement": "inhibition", "result": "83%"}
